# Assay outcomes deposited in PubChem by several laboratories.
# Only some compounds are listed: those with a hit (about 1.3% of all), similar ones and a draw of the others.
# PLC-gamma1 inh: PLC-gamma1 (human) inhibition, primary screen; P19174; purified PLC-gamma1, fluorogenic substrate, fluorescence; inhibition, % at 12.2 µM; actives 0.84% (n = 370,000); in the data active means inhibition above about 9.5%
# PLCb3 inh: blocks human PLC-beta3 enzyme activity; Purified PLC-beta3, fluorogenic substrate, fluorescence; inhibition, % at 12.2 µM; actives 0.18% (n = 370,000);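 further: 0% = median of compound wells on plate and 100% = full blocker control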
# Arr AP2 block: blocks beta-arrestin peptide binding to AP2 adaptin; AID 504490; actives 0.31% (n = 340,000); inhibition, % at 10 µM; FITC-arrestin peptide / GST-AP2 beads, flow cytometry; AP2 beta2 appendage carries R879A mutation;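 active means inhibition above a set limit, near 3 SD of compounds lacking own fluorescence, cut at about 54% in these data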;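 further: plate controls were DMSO wells for no effect and 5 µM unlabelled arrestin peptide for full effect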
#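 system = GST-tagged AP2 beta2-adaptin appendage (R879A) on 4 µm glutathione beads | reagent = FITC-labelled arrestin peptide probe, 50 nM final | schedule = compound with beads 12 min RT, then probe 1 h RT | signal = HyperCyt-sampled flow cytometry, FL1 channel, ex 488/em 535 nm | read-out = percent response from loss of bead-bound FITC fluorescence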
# NTR1 agonist: activates human neurotensin receptor 1; P30989; NTR1-U2OS beta-arrestin-GFP spot imaging, agonist mode; activation, % at 20 µM; actives 0.17% (n = 330,000); AID 493036;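 active means activation at or above 40% of the spot to cytoplasm intensity ratio, with at least 20 cells analyzed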;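 further: 0% = DMSO without peptide and 100% = 100 nM NTR1 peptide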
# PLCg1 ctr: PLC-gamma1 inhibition, counter-screen for PLC-beta3 hits | shares compounds with PLC-gamma1 inh | purified PLC-gamma1, fluorogenic substrate, fluorescence | inhibition, % at 12.3 µM | actives 3.1% (n = 3,300); in the data active means inhibition above about 9.5%
# PLCbeta3 conf: confirmation of human PLC-beta3 inhibitors; shares compounds with PLC-gamma1 inh; purified PLC-beta3, fluorogenic substrate fluorescence; inhibition, % at 12.3 µM; actives 1% (n = 3,300); AID 743261
# * = called active by the depositor; / = not tested or not shown. Unless noted, no stated cut-off is given here; in the data, active means inhibition above about 11%; inactive means the rest.
SMILES,PLC-gamma1 inh,PLCb3 inh,Arr AP2 block,NTR1 agonist,PLCg1 ctr,PLCbeta3 conf
Cc1csc2nc(O)c(C(=O)NCCCN3CCCC3=O)c(=O)n12,9.7*,4,-10,0,-7,-4
CC(C)(C)OC(=O)/C=C/[C@@H](CC1CCCC1)Sc1ccc(C(C)(C)C)cc1,-1,4,/,/,/,/
CC(=O)N1CCc2cc(S(=O)(=O)NC(C(=O)Nc3ccc4c(c3)OCCO4)C(C)C)ccc21 (stereo not drawn),11*,3,5,3,3,5
O=C(CCCN1C(=O)/C(=C\c2cccs2)SC1=S)Nc1cccc(C(=O)O)c1,0,1,-11,0,/,/
O=C(O)c1csc(-c2cccs2)n1,2,-5,11,0,/,/
COc1ccc(S[C@]2(C(=O)N3CCOCC3)CC(=O)N(P(=O)(OC)OC)[C@@H]2c2ccc(OC)cc2)cc1,0,-1,/,/,/,/
COC(=O)c1ccc(Oc2nc(NC(C)C)nc(NC(C)C)n2)cc1,1,-5,-1,2,/,/
COC(=O)C1=C(C)N(C)C(=NCc2cccc(C(F)(F)F)c2)NC1c1ccc(Cl)cc1 (stereo not drawn),1,2,/,/,/,/
COC(=O)c1cc(S(=O)(=O)N2CCOCC2)c(Cl)cc1N1CCOCC1,-3,1,-2,3,/,/
COc1ccc(CNC(=O)C[C@H]2C(=O)N(Cc3ccc(OC)cc3)C[C@@H]2Cc2ccccc2)cc1,11*,5,18,-1,6,7
CNCCC=C1c2ccccc2CCc2ccccc21,12*,0,22,1,-5,-11
CCOC(=O)C1=C(CC)Nc2ccccc2N=C1NC(=O)Cn1cnc2ccccc2c1=O,9.5*,8,-4,-1,-7,-3
Cn1nc(C(=O)N2CCN(c3cccc(Cl)c3)CC2)c2c1-c1ccccc1S(=O)(=O)C2,-1,3,-11,5,/,/
Cc1ccc(S(=O)(=O)CCC(=O)NCc2ccc(Cl)cc2)cc1,7,2,-8,0,/,/
CC[C@@]1(c2ccc(C)cc2)C(=O)N(C(=O)OC(C)C)N1C(=O)OC(C)C,7,5,/,/,/,/
CN(CC(=O)Nc1cccc(F)c1)C(=O)Cc1ccsc1,-4,-5,/,/,/,/
CC(C)CC(=O)Nc1cccc(NC(=O)CC(C)C)n1,10*,-3,-7,3,-8,-7
CC(=O)N1C[C@H]2CON(C)[C@H]2C[C@H]1c1ccccc1-c1ccccc1,2,7,/,/,/,/
CC(=O)N1CCc2ccccc2C1CC(=O)O (stereo not drawn),11*,-1,15,3,7,0
CCOc1cccc(C(=O)Nc2ccc(NC(=O)c3ccccc3)c(C)c2)c1,7,15*,19,1,-3,14*
O=C(NCCc1nc2ccccc2n1CCOc1cc(F)ccc1F)C1CCCCC1,11*,11*,/,/,1,-17
Cc1ccc(CN2CCC[C@]3(N[C@H](c4ccccc4)[C@@H]4C(=O)N(Cc5ccccc5)C(=O)[C@@H]43)C2=O)cc1,1,0,/,/,/,/
COc1cccc(C(=O)N/N=C/c2ccc(OC3CSC3)cc2)c1,10*,2,15,1,-1,0
CCCC(=O)NNC(=O)CCC(=O)Nc1ccccc1Cl,10*,0,1,1,-4,-2
CN1CCN(S(=O)(=O)c2ccc(Cl)c(C(F)(F)F)c2)CC1,4,2,-6,/,/,/
SMILES,PLC-gamma1 inh,PLCb3 inh,Arr AP2 block,NTR1 agonist,PLCg1 ctr,PLCbeta3 conf
Cc1ccccc1NC(=S)N1CCC(C(=O)c2ccc(F)cc2)CC1,9.9*,8,27,-1,-1,0
CCc1ccc(OCC(=O)Nc2ccc3c(c2)OCCO3)cc1,9.5*,-1,5,0,-6,-4
O=C(Cc1cccs1)NCc1ccccc1Br,12*,6,-12,0,-8,-6
Clc1nc(N2CCOCC2)ncc1Br,12*,-5,9,-1,-7,1
OCCCc1nc2ccccc2n1CCCCOc1ccccc1,11*,-2,4,0,-3,-5
Fc1ccc(-c2cc(-c3cccs3)cc(-c3ccccc3)n2)cc1,14*,-3,-9,1,5,0
O=C(c1ccc(Cl)cc1)c1cnc(-c2ccccc2)s1,3,2,7,/,/,/
C[C@H]1C(=O)CC[C@@]23CCCN2C(=O)CCC[C@@H]13,3,3,/,/,/,/
COC(=O)NNC(=O)C12CC3CC(CC(C3)C1)C2,14*,5,-1,1,-6,-3
Nn1c(SCC(=O)Nc2ccccc2-c2ccccc2)nnc1-c1cc(-c2ccc(F)cc2)n[nH]1,-3,0,/,/,/,/
CC(=O)NC1C(OCCOc2ccc(Cl)cc2Cl)OC(COC(C)=O)C(OC(C)=O)C1OC(C)=O (stereo not drawn),10*,4,-3,1,-4,-1
O=C(Nn1c(C2CCC2)nc2ccccc2c1=O)C1CCC1,0,0,-4,1,/,/
Cc1c(C(=O)NN)[nH]c2ccc([N+](=O)[O-])cc12,1,59*,4,0,-8,-2
CN(C(=O)c1ccc2c(Cl)c3c(nc2c1)CCC3)c1ccccc1,3,2,-4,3,/,/
CN1C2=CC=CC=CC2=[N+](C)C12C([N+](=O)[O-])=CC(=[N+]([O-])[O-])C=C2[N+](=O)[O-] (stereo not drawn),-1,-6,-10,4,/,/
COc1cccc(C(=O)NCCCn2ccnc2)c1,4,1,30,0,/,/
O=C(/C=C(\Nc1cccc(Cl)c1)c1ccccc1)c1ccccc1,1,1,/,/,/,/
CCCNC(=O)N1[C@@H](CO)[C@H](c2ccc(C3=CCCC3)cc2)[C@@H]1CN(CC)S(=O)(=O)c1ccccc1[N+](=O)[O-],-7,-8,/,/,/,/
Cc1cc(N2CCN(C(=O)OC(C)(C)C)C[C@@H]2C)ccc1N1CCS(=O)(=O)CC1,-3,1,/,/,/,/
C#CCNC(=O)C[C@H]1C[C@@]2(C(=O)OC)C(=C[C@H](C(C)(C)C)O[C@@H]2C)N(CCc2ccc(OC)c(OC)c2)C1=O,-3,-1,/,/,/,/
CCC(C)(C)C(=O)N1CCc2cc(S(=O)(=O)N(C)Cc3ccco3)ccc21,-2,-3,/,/,/,/
COc1ccc(C2CC(=O)C(c3cccc(Cl)c3)=CN2Cc2ccccc2)cc1 (stereo not drawn),-40,-59,/,/,/,/
O=c1ccnc2n1COCS2,12*,0,-11,-2,-5,-1
C=CCNC(=O)C(C(=O)OCC)C1CCCCC1 (stereo not drawn),10*,14*,-8,-3,-2,-8
Cc1ccc(C(=O)N2CCN(c3ccc([N+](=O)[O-])c(NCc4ccco4)c3)CC2)cc1,9,3,3,4,/,/
O=C(NCC1CCCO1)C1CCN(S(=O)(=O)c2cc(Cl)ccc2Cl)CC1 (stereo not drawn),12*,4,-6,0,0,3
Cc1ccc(N(CC(=O)NC2CCCC2)C(=O)CCC(=O)Nc2nc(C)cs2)cc1,9.6*,-8,6,0,-2,4
Cc1ccc(C(=O)NC(=S)Nc2ccc(CN3CCOCC3)cc2)cc1,10*,-2,-11,2,-7,-3
